From ChEMBL document CHEMBL4689842, “EUbOPEN Chemogenomics Library wave 1” (2021)
Values joined by “and” are separate entries in the source; they are usually repeats but may differ in a detail not shown here. Identical values can stand only once.

Key:
Format in all cases: toxicity, cell-based
[1] = test system: Fibroblast; experiment: Multiplex assay against human fibroblast; settings: 10 µM, compound concentration 10 uM
Outline: (§1)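 Hoechst33342, BioTracker Green Microtubule Cytoskeleton Dye, MitoTracker Red and Annexin V Alexa Fluor 680 were added to live cells at seeding, and imaging on a CQ1 microscope at 37°C and 5% CO2 followed compound addition. Gating by CellPathfinder machine learning separated cells into Hoechst high-intensity objects or normal cells, then normal cells into healthy, pyknosed or fragmented nuclei, then pyknosed cells into mitotic or apoptotic. Per cents of healthy-nucleus cells are reported for the tubulin, mitochondrial-mass and membrane-permeability phenotypes.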

[2] = test system: HEK-293T; experiment: Multiplex assay against HEK293T; settings: human, 10 µM, compound concentration 10 uM; outline: as §1;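 on Population Tubulin-Different-Phenotype (%): share of the cells with healthy nuclei that show this phenotype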
[3] = test system: U2OS; experiment: Multiplex assay against U2OS; settings: human, 10 µM, compound concentration 10 uM; outline: as §1
[4] = test system: HEK-293T; experiment: Incucyte cell viability with HEK293T; settings: human, 10 µM, compound concentration 10 uM; further: filed as whole numbers so only -1 and 0 and 1 occur
[5] = test system: Fibroblast; experiment: Incucyte cell viability with human fibroblast; settings: 10 µM, compound concentration 10 uM; further: filed as whole numbers so only -1 and 0 and 1 occur
[6] = test system: U2OS; experiment: Incucyte cell viability with U2OS; settings: human, 10 µM, compound concentration 10 uM; further: filed as whole numbers so only -1 and 0 and 1 occur
[7] = 0 h, replicate number 2, timepoint 0 hours
[8] = 6 h, replicate number 1, timepoint 6 hours
[9] = 12 h, replicate number 1, timepoint 12 hours
[10] = 18 h, replicate number 1, timepoint 18 hours
[11] = 24 h, replicate number 1, timepoint 24 hours

O=C(NCCN1CCOCC1)c1ccc2c(c1)C(=O)c1ccc(Nc3ccc(F)c(NC(=O)c4ccccc4)c3)cc1CC2 [FS-694]
Population Apoptotic (%) ([1]; 12 h, replicate 1): 65% and 38% | Population Fragmented Nuclei (%) ([1]; 12 h, replicate 1): 35% and 51% | Population Healthy Nuclei (%) ([1]; 12 h, replicate 1): 49% and 32% | Population Mitotic Cells (%) ([1]; 12 h, replicate 1): 34% and 61% | Population Normal (%) ([1]; 12 h, replicate 1): 81% and 29% | Population Pyknosed Nuclei (%) ([1]; 12 h, replicate 1): 14% | Population Tubulin-Different-Phenotype (%) ([1]; 12 h, replicate 1): 20% and 24% | Total Cell Count ([1]; 12 h, replicate 1): 371 and 970 | Population Apoptotic (%) ([1]; 12 h, replicate 2): 72% and 68% | Population Fragmented Nuclei (%) ([1]; 12 h, replicate 2): 57% | Population Healthy Nuclei (%) ([1]; 12 h, replicate 2): 27% and 29% | Population Hoechst High Intensity Objects (%) ([1]; 12 h, replicate 2): 44% and 82% | Population Membrane Permeable-Phenotype (%) ([1]; 12 h, replicate 2): 21% and 20% | Population Mitochondria Different-Phenotype (%) ([1]; 12 h, replicate 2): 15% and 0% | Population Mitotic Cells (%) ([1]; 12 h, replicate 2): 27% and 31% | Population Pyknosed Nuclei (%) ([1]; 12 h, replicate 2): 15% and 13% | Population Apoptotic (%) ([1]; 24 h, replicate 1): 44% and 59% | Population Fragmented Nuclei (%) ([1]; 24 h, replicate 1): 50% and 35% | Population Healthy Nuclei (%) ([1]; 24 h, replicate 1): 36% and 50% | Population Membrane Permeable-Phenotype (%) ([1]; 24 h, replicate 1): 8% | Population Mitochondria Different-Phenotype (%) ([1]; 24 h, replicate 1): 13% and 7% | Population Mitotic Cells (%) ([1]; 24 h, replicate 1): 55% and 40% | Population Normal (%) ([1]; 24 h, replicate 1): 34% and 80% | Population Pyknosed Nuclei (%) ([1]; 24 h, replicate 1): 13% and 14% | Population Tubulin-Different-Phenotype (%) ([1]; 24 h, replicate 1): 25% and 24% | Total Cell Count ([1]; 24 h, replicate 1): 927 and 391 | Population Apoptotic (%) ([1]; 24 h, replicate 2): 80% and 55% | Population Fragmented Nuclei (%) ([1]; 24 h, replicate 2): 43% and 57% | Population Healthy Nuclei (%) ([1]; 24 h, replicate 2): 40% and 27% | Population Hoechst High Intensity Objects (%) ([1]; 24 h, replicate 2): 50% and 77% | Population Membrane Permeable-Phenotype (%) ([1]; 24 h, replicate 2): 16% and 15% | Population Mitochondria Different-Phenotype (%) ([1]; 24 h, replicate 2): 20% and 0% | Population Mitotic Cells (%) ([1]; 24 h, replicate 2): 20% and 44% | Population Normal (%) ([1]; 24 h, replicate 2): 50% and 22% | Population Pyknosed Nuclei (%) ([1]; 24 h, replicate 2): 16% and 15% | Population Tubulin-Different-Phenotype (%) ([1]; 24 h, replicate 2): 20% and 9% | Population Apoptotic (%) ([2]; 12 h, replicate 1): 34% | Population Fragmented Nuclei (%) ([2]; 12 h, replicate 1): 35% and 16% | Population Healthy Nuclei (%) ([2]; 12 h, replicate 1): 29% and 54% | Population Membrane Permeable-Phenotype (%) ([2]; 12 h, replicate 1): 32% and 21% | Population Mitochondria Different-Phenotype (%) ([2]; 12 h, replicate 1): 12% and 9% | Population Mitotic Cells (%) ([2]; 12 h, replicate 1): 65% | Population Normal (%) ([2]; 12 h, replicate 1): 41% and 85% | Population Pyknosed Nuclei (%) ([2]; 12 h, replicate 1): 35% and 29% | Population Tubulin-Different-Phenotype (%) ([2]; 12 h, replicate 1): 30% and 33% | Total Cell Count ([2]; 12 h, replicate 1): 1239 and 557 | Population Apoptotic (%) ([2]; 12 h, replicate 2): 28% and 16% | Population Fragmented Nuclei (%) ([2]; 12 h, replicate 2): 3% and 4% | Population Healthy Nuclei (%) ([2]; 12 h, replicate 2): 69% and 85% | Population Membrane Permeable-Phenotype (%) ([2]; 12 h, replicate 2): 15% and 11% | Population Mitochondria Different-Phenotype (%) ([2]; 12 h, replicate 2): 47% and 23% | Population Mitotic Cells (%) ([2]; 12 h, replicate 2): 71% and 83% | Population Normal (%) ([2]; 12 h, replicate 2): 76% and 96% | Population Pyknosed Nuclei (%) ([2]; 12 h, replicate 2): 26% and 9% | Population Tubulin-Different-Phenotype (%) ([2]; 12 h, replicate 2): 97% and 66% | Total Cell Count ([2]; 12 h, replicate 2): 1142 and 1356 | Population Apoptotic (%) ([2]; 24 h, replicate 1): 48% and 24% | Population Membrane Permeable-Phenotype (%) ([2]; 24 h, replicate 1): 31% and 22% | Population Mitochondria Different-Phenotype (%) ([2]; 24 h, replicate 1): 14% and 8% | Population Mitotic Cells (%) ([2]; 24 h, replicate 1): 51% and 75% | Population Normal (%) ([2]; 24 h, replicate 1): 43% and 89% | Population Pyknosed Nuclei (%) ([2]; 24 h, replicate 1): 34% and 16% | Population Tubulin-Different-Phenotype (%) ([2]; 24 h, replicate 1): 18% and 51% | Total Cell Count ([2]; 24 h, replicate 1): 1331 and 564 | Population Fragmented Nuclei (%) ([2]; 24 h, replicate 2): 5% | Population Healthy Nuclei (%) ([2]; 24 h, replicate 2): 85% and 58% | Population Mitotic Cells (%) ([2]; 24 h, replicate 2): 90% and 60% | Population Normal (%) ([2]; 24 h, replicate 2): 95% and 69% | Population Tubulin-Different-Phenotype (%) ([2]; 24 h, replicate 2): 70% and 96% | Total Cell Count ([2]; 24 h, replicate 2): 1983 and 1283 | Population Apoptotic (%) ([3]; 12 h, replicate 1): 75% and 25% | Population Healthy Nuclei (%) ([3]; 12 h, replicate 1): 83% and 54% | Population Membrane Permeable-Phenotype (%) ([3]; 12 h, replicate 1): 67% and 52% | Population Mitochondria Different-Phenotype (%) ([3]; 12 h, replicate 1): 18% and 50% | Population Mitotic Cells (%) ([3]; 12 h, replicate 1): 25% and 74% | Population Normal (%) ([3]; 12 h, replicate 1): 95% and 53% | Population Pyknosed Nuclei (%) ([3]; 12 h, replicate 1): 8% and 13% | Population Tubulin-Different-Phenotype (%) ([3]; 12 h, replicate 1): 48% and 88% | Total Cell Count ([3]; 12 h, replicate 1): 178 and 187 | Population Fragmented Nuclei (%) ([3]; 12 h, replicate 2): 40% and 27% | Population Healthy Nuclei (%) ([3]; 12 h, replicate 2): 47% and 65% | Population Membrane Permeable-Phenotype (%) ([3]; 12 h, replicate 2): 53% and 54% | Population Mitotic Cells (%) ([3]; 12 h, replicate 2): 60% and 90% | Population Normal (%) ([3]; 12 h, replicate 2): 47% and 90% | Population Pyknosed Nuclei (%) ([3]; 12 h, replicate 2): 11% and 7% | Total Cell Count ([3]; 12 h, replicate 2): 150 and 127 | Population Apoptotic (%) ([3]; 24 h, replicate 1): 37% and 42% | Population Healthy Nuclei (%) ([3]; 24 h, replicate 1): 48% and 84% | Population Membrane Permeable-Phenotype (%) ([3]; 24 h, replicate 1): 54% and 41% | Population Mitotic Cells (%) ([3]; 24 h, replicate 1): 62% and 57% | Population Normal (%) ([3]; 24 h, replicate 1): 55% and 95% | Population Pyknosed Nuclei (%) ([3]; 24 h, replicate 1): 23% and 8% | Total Cell Count ([3]; 24 h, replicate 1): 224 and 170 | Population Apoptotic (%) ([3]; 24 h, replicate 2): 50% | Population Fragmented Nuclei (%) ([3]; 24 h, replicate 2): 45% and 17% | Population Healthy Nuclei (%) ([3]; 24 h, replicate 2): 39% and 76% | Population Membrane Permeable-Phenotype (%) ([3]; 24 h, replicate 2): 62% and 37% | Population Mitotic Cells (%) ([3]; 24 h, replicate 2): 50% | Population Normal (%) ([3]; 24 h, replicate 2): 47% and 91% | Population Pyknosed Nuclei (%) ([3]; 24 h, replicate 2): 14% and 5% | Total Cell Count ([3]; 24 h, replicate 2): 160 and 131 | Growth Rate [4, 7]: 0 | Growth Rate [4, 8]: 0 | Growth Rate [4, 9]: 0 | Growth Rate [4, 10]: 0 | Growth Rate [4, 11]: 0 | Growth Rate ([5]; 0 h, replicate number 1, timepoint 0 hours): 0 | Growth Rate [5, 8]: 1 | Growth Rate [5, 9]: 0 | Growth Rate [5, 10]: 0 | Growth Rate [5, 11]: 0 | Growth Rate [6, 7]: 0 | Growth Rate [6, 9]: 1 | Growth Rate [6, 10]: 0 | Growth Rate [6, 11]: 0 | Growth Rate ([6]; 24 h, replicate number 2, timepoint 24 hours): 1
